Experimental findings from PubChem BioAssay are described below.

Assay [1] can be described thus: inhibitors of TNFa-induced NFkB p65 translocation, primary screen, imaging, HUVEC, MLSMR starter and 10KST1 sets (AID 438;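 active = inhibition above 20% together with a positive visual image hit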;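 also: compound added about 3h40 before a 20 min TNFalpha stimulation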;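 as to inhibition: signal is the nuclear over cytoplasmic p65 intensity ratio per well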). As to conditions: HUVEC TNFa-induced p65 nuclear translocation; cell count: measured here: nuclei count (cytotoxicity indicator), at 2.08 µM; inhibition: at 2 µM, stronger effect = higher value, 0% TNFa-plus-vehicle, 100% no-TNFa wells.
Assay [2] is described as follows: inhibitors of E-selectin induction by TNFa, primary screen, imaging, HUVEC, immunofluorescence, MLSMR starter and 10KST1 sets (AID 487;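 active = visually confirmed hit in the image check and inhibition above 20%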;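 as to inhibition: signal is fraction of cell area covered by stained E-selectin grains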;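 as to nuclei count: 100% = median nuclei count of all wells on the same plate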). As to conditions: HUVEC TNFalpha-induced E-selectin immunofluorescence imaging, at 2 µM; inhibition: stronger effect = higher value; nuclei count: measured here: cell number, toxicity.
Assay [3] in a line: DUSP6 inhibitors restoring Erk phosphorylation by chemical complementation, primary imaging in DUSP6-transfected HeLa (AID 609).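 As to inhibition: phospho-Erk level distribution per well compared with pooled transfected vehicle control wells.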 As to conditions: HeLa MKP-3 transfected, phospho-Erk imaging KS statistic, at 10 µM, cells stimulated with TPA for 15 min.
The target in assay [4] is Dual specificity protein phosphatase 6 (Homo sapiens) (UniProt Q16828). The description is as above. The following applies: HeLa MKP-3 transfected, phospho-Erk imaging KS statistic; at 10 µM; stronger effect = higher value; cells stimulated with TPA for 15 min.
Dual specificity protein phosphatase 6 (Homo sapiens), sequence (Q16828 whole entry, looked up): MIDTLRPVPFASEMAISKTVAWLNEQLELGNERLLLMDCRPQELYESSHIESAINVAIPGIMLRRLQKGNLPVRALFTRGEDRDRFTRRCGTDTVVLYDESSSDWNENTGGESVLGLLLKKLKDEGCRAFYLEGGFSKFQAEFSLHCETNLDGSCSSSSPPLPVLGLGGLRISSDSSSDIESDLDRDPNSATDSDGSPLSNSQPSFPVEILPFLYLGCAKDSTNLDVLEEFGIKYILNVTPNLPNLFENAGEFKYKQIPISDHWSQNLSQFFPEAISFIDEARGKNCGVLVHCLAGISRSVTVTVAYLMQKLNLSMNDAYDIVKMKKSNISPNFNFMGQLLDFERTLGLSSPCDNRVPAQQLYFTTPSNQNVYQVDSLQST
Assay [5] deals with Voltage-gated potassium channel subunit beta-2 (Rattus norvegicus) (UniProt P62483). Briefly: KvBeta enzyme negative modulators, primary screen, biochemical, NADPH fluorescence (AID 622;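 active = fluorescence slope higher than the sample average by over 3 SD, cut at about -0.22 in these data, passing the limit was not always enough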;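 also: slope of raw intensity against log time taken from 70 to 1610 s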). The following applies: recombinant KvBeta, 4-cyanobenzaldehyde reduction, at 10 µM, stronger effect = higher value.
Voltage-gated potassium channel subunit beta-2 (Rattus norvegicus), sequence (P62483 whole entry, looked up): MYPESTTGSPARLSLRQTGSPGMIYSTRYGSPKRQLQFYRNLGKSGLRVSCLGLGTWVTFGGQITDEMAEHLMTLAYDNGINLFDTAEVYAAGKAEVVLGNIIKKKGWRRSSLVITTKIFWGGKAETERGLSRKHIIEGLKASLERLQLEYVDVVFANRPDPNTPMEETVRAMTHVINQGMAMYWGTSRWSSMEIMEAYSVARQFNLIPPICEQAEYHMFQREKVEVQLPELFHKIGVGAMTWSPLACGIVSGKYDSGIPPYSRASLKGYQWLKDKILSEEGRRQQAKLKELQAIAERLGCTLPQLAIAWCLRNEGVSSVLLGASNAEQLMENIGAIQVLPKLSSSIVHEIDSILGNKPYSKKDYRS
The target is the same in assay [6]. Briefly: KvBeta positive modulators, primary screen, biochemical, NADPH fluorescence (AID 623;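 active = NADPH fluorescence slope more negative than the mean of all samples by about 3 SD, 99.7% confidence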;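 also: fluorescence intensity change per second fitted from 20 to 320 s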). As to conditions: Recombinant KvBeta, NADPH fluorescence decrease slope, 10 min; at 10 µM; stronger effect = lower value.
In assay [7] the target is Muscarinic acetylcholine receptor M4 (Homo sapiens) (UniProt P08173). The assay is described as follows: compounds altering M4/GIRK thallium flux, either direction, primary screen, M4 allosteric agonist project, cell-based, HEK293 M4/GIRK, BTC-AM (AID 625;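 active = fluorescence slope after compound addition differing from the mean of all tested samples at 99.7% confidence, mostly higher but some lower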;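 also: thallium influx through GIRK channels coupled to M4 in HEK293 cells with BTC-AM dye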). The following applies: at 10 µM, actives lie on both sides. An outline of the steps:
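assay system = HEK293 cells with M4 receptor and GIRK channels | medium = pH 7.3 thallium assay buffer | doses = 10 µM final, single point | timing = cells overnight at 37 °C, BTC-AM loading 1 h, reads 2 min total | signal = BTC-AM fluorescence, 1 Hz kinetic reads | read-out = post-addition slope, 15–24 s, of baseline-normalized fluorescence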

Assay [8] can be described thus: inhibitors of larval lipid processing in zebrafish, primary screen, whole organism, PED6 fluorescence, gall bladder and intestine (AID 686;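 active = a full or partial loss of lipid-probe fluorescence in the fish gall bladder, intestine or both, judged by eye; inactive = no fluorescence loss, or compound toxic to the fish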;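 also: larvae 5 to 7 days old with five fish per well; signal comes from phospholipase A2 cleavage of quenched PED6 carried via bile; overnight exposure to compound and PED6 before scoring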). As to conditions: Zebrafish larvae PED6 lipid processing, fluorescence scoring; screened at 20 µM (by protocol). An outline of the steps:
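Also added: quenched phospholipase substrate PED6, 100 nM final, ingested by larvae; System: zebrafish larvae, 5-7 d; Quantity: 5 larvae per well; Compound: 20 µM single dose; Schedule: overnight compound and PED6 incubation; Read-out: visual per-well fluorescence inhibition score; Measured by: By-eye fluorescence microscopy; Medium: E3.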

Assay [9] in a line: inhibitors of Chlamydomonas gravitaxis, primary screen, whole organism, Chlamydomonas reinhardtii, WT vs cilia-less mutant, absorbance, 96-well (AID 463189;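 active = inhibition at or above 50% relative to wild type and mutant plate controls; inactive = inhibition below 50%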;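 also: 0% = wild type cc124 cells in DMSO and 100% = ciliumless bld1 mutant cells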). As to conditions: OD600 absorbance, 2 days, at 10 µM, stronger effect = higher value.
The mark [10] stands for this setting: measured here: cell density z-score.
The mark [11] stands for this setting: measured here: nuclear c-Myc green intensity z-score.
The mark [12] stands for this setting: measured here: nuclear pErk red intensity z-score, stronger effect = higher value.

The structures appear in SMILES notation. Activity calls are given as the source filed them.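 The calls were made as follows, unless noted: active = compounds giving at least 50% inhibition in the cell-based MKP-3 phosphatase rescue imaging test; inactive = the rest.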

Muscarinic acetylcholine receptor M4 (Homo sapiens), sequence (P08173 whole entry, looked up): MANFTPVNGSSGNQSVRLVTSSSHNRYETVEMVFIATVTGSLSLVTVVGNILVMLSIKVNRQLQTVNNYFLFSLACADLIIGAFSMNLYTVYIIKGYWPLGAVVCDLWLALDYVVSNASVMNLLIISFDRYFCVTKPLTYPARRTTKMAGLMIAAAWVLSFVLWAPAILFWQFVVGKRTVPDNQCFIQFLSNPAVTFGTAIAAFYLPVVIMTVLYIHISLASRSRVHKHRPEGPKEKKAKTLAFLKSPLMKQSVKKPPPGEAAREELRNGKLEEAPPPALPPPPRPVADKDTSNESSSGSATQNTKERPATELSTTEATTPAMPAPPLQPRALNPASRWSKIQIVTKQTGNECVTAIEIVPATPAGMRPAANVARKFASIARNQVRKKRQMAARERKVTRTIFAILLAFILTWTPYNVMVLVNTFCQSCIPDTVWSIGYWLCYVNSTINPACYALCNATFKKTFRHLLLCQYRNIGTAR

Regarding `Cc1ccc(S(=O)(=O)/C(C#N)=C/c2c(N3CCN(C)CC3)nc3ccccn3c2=O)cc1`, the cell count in [1] was determined as 484. The inhibition was 6.4% (inactive) in [1], -211% (inactive) in assay [2], 1.04% (inactive) in assay [4] and -9.76% (inactive) in assay [9]. In assay [2], this compound had a nuclei count of 173%. Besides, the z-score in assay [3] (setting [10]) was 0.277; in assay [3] (setting [11]), -0.883; in assay [3] (setting [12]) it was 0.543. Further, the fluorescence slope was -0.454 (inactive) in assay [5] and 0.0048 (inactive) in assay [7]. Further, the NADPH fluorescence slope in assay [6] was -5.5e-05 (inactive). Besides, in assay [8], the outcome was inactive.

With `CC1(C)Cc2c(c(-c3ccccc3Cl)[nH]c(=O)c2C#N)CO1`, the cell count in assay [1] was determined as 591. For the same compound, the inhibition is 5.7% (inactive) in assay [1], -106% (inactive) in assay [2], 11.9% (inactive) in assay [4] and 20.5% (inactive) in [9]. In [2], the nuclei count is 134%. In addition, the z-score in [3] (setting [10]) is 0.999; in assay [3] (setting [11]), -0.743; in assay [3] (setting [12]), 0.0604. Moreover, the values for the fluorescence slope in [5] and in assay [7] were -0.384 (inactive) and 0.00508 (inactive), respectively. For the same compound, the NADPH fluorescence slope in assay [6] was -2.7e-05 (inactive). For the same compound, the compound was classed as inactive in [8].

With `CCc1cc(=O)oc2cc(C)c(CN3CCCC3)c(O)c12`, the cell count in assay [1] is 666. The inhibition is -6.3% (inactive) in assay [1], 27.1% (inactive) in assay [2], -2.29% (inactive) in assay [4] and 3.29% (inactive) in assay [9]. For the same compound, in [2], the nuclei count was found to be 158%. Besides, the z-score was -0.426 in assay [3] (setting [10]), -0.164 in [3] (setting [11]) and -0.144 in assay [3] (setting [12]). Further, the fluorescence slope in assay [5] was -0.444 (inactive); in [7], 0.00438 (inactive). For the same compound, the NADPH fluorescence slope in assay [6] is -0.000155 (inactive). Also, the result in assay [8] was inactive.

Turning to `C(=N\n1cnnc1)/c1ccccn1`, the cell count in [1] worked out at 607. Also, the inhibition is 3.2% (inactive) in assay [1], -109% (inactive) in assay [2], 9.42% (inactive) in assay [4] and 16.5% (inactive) in assay [9]. Also, the nuclei count in assay [2] came out at 127%. The z-score in assay [3] (setting [10]) was 0.675; in [3] (setting [11]) it was 3.12; in assay [3] (setting [12]), -0.143. The fluorescence slope is -0.442 (inactive) in assay [5] and 0.00562 (inactive) in [7]. In addition, the NADPH fluorescence slope in assay [6] is -0.000114 (inactive). The call in assay [8] was inactive.

With `CCCc1nc2n[nH]c(N)c2c2c1COC(C)(C)C2`, in assay [1], the cell count stood at 597. Besides, the inhibition in assay [1] was -4% (inactive); in [2] it was -13.2% (inactive); in [4] it was -11.9% (inactive); in assay [9], 10.6% (inactive). In assay [2], the nuclei count turned out to be 168%. Besides, the figures for the z-score in assay [3] (setting [10]), in [3] (setting [11]) and in [3] (setting [12]) were -0.7, -1.13 and 1.4, respectively. Also, the fluorescence slope is -0.369 (inactive) in assay [5] and 0.00478 (inactive) in assay [7]. In addition, in assay [6], the NADPH fluorescence slope is -3.1e-05 (inactive). For the same compound, the compound was called inactive in assay [8].

In the case of `COC(=O)C(NC(=O)c1ccccc1)(Nc1nccs1)C(F)(F)F` (stereo not given), the cell count in assay [1] was determined as 677. Besides, the inhibition in assay [1] is -5.5% (inactive); in assay [2] it was -7.4% (inactive); in assay [4] it was 22.1% (inactive); in assay [9] it was -5.27% (inactive). In [2], this compound yielded a nuclei count of 159%. Also, the z-score in assay [3] (setting [10]) was 1.36; in assay [3] (setting [11]) it was -0.846; in assay [3] (setting [12]), 0.224. For the same compound, the fluorescence slope was -0.474 (inactive) in [5] and 0.00463 (inactive) in assay [7]. Besides, the NADPH fluorescence slope in [6] was -2.6e-05 (inactive). For the same compound, the outcome in assay [8] was inactive.

Turning to `CCSc1nnc(NC(=O)NC(CC)(C(F)(F)F)C(F)(F)F)s1`, the cell count in [1] is 704. Also, the inhibition in [1] was 0.5% (inactive); in assay [2], -56.3% (inactive); in [4], 9.07% (inactive); in assay [9], 22.7% (inactive). In addition, in assay [2], the nuclei count was found to be 140%. In addition, the z-score in [3] (setting [10]) was -0.466; in assay [3] (setting [11]), -0.955; in [3] (setting [12]), -0.238. Further, the fluorescence slope in [5] is -0.431 (inactive); in assay [7], 0.00857 (inactive). For the same compound, in assay [6], the NADPH fluorescence slope was -5e-05 (inactive). Further, the outcome in [8] was inactive.

As for `CCOC(=O)C1CCN(c2ncnc3c2cnn3-c2ccc(OC)cc2)CC1`, the cell count in [1] was 680. The inhibition in assay [1] was -2.1% (inactive); in assay [2], -138% (inactive); in [4], 13.4% (inactive); in assay [9] it was -3.46% (inactive). This compound also gave a nuclei count in assay [2] of 191%. In addition, the z-score in assay [3] (setting [10]) was 0.032; in assay [3] (setting [11]) it was -0.586; in [3] (setting [12]), 0.421. For the same compound, the fluorescence slope in [5] was -0.405 (inactive); in [7], 0.00612 (inactive). Also, the NADPH fluorescence slope in assay [6] was -3.9e-05 (inactive). Further, the compound was classed as inactive in assay [8].

Consider `C=CCOc1nc2c(c(=O)n(Cc3ccc(Cl)cc3)c(=O)n2C)n1C`, for which the cell count in assay [1] came out at 534. The inhibition was -5.1% (inactive) in [1], 22.1% (inactive) in assay [2], -9.91% (inactive) in assay [4] and -3.62% (inactive) in assay [9]. This compound displayed a nuclei count in assay [2] of 170%. The z-score in assay [3] (setting [10]) is -0.487; in assay [3] (setting [11]), 1.21; in assay [3] (setting [12]), 0.796. Besides, the fluorescence slope is -0.414 (inactive) in [5] and 0.00453 (inactive) in assay [7]. In [6], the NADPH fluorescence slope was -5.4e-05 (inactive). The compound was called inactive in assay [8].

Turning to `Cn1c(NCc2ccccc2)nc2c1c(=O)n(Cc1ccc(Br)cc1)c(=O)n2C`, the cell count in [1] was 696. The inhibition in assay [1] is -21.9% (inactive); in [2] it was -78.3% (inactive); in [4] it was 13.9% (inactive); in [9], 36.1% (inactive). Also, the nuclei count in [2] is 171%. Moreover, the z-score in assay [3] (setting [10]) was found to be 0.333; in [3] (setting [11]), 0.526; in assay [3] (setting [12]), 0.876. Further, the fluorescence slope was -0.47 (inactive) in [5] and 0.00559 (inactive) in assay [7]. For the same compound, in assay [6], the NADPH fluorescence slope was -5.2e-05 (inactive). Besides, the outcome in assay [8] was inactive.

A word on the inhibition: it is the drop in the measured response relative to a control, in per cent.
